In brackets after ≈: the same amount, converted by molar mass.
Key:
Type in all cases: functional
Campylobacter jejuni [1] = assay: Antibacterial activity against bla gene-negative and nitrocefin reaction-negative beta-lactamase harboring Campylobacter jejuni isolate P835 by NCCLS agar doubling dilution method in presence of Tazobactam
Outline: (§1)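 MICs of β-lactams by agar doubling dilution following the NCCLS (CLSI) Campylobacter Working Group procedure, with C. jejuni NCTC 11168 and C. coli NCTC 11366 as controls. Isolates were from UK poultry flocks. β-Lactamase status was set by Cj0299 PCR (281-bp amplimer) and by a nitrocefin colour change of sonicated lysate within 5 min, or within 30 min on repeat.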

Campylobacter coli [2] = assay: Antibacterial activity against bla gene-positive and nitrocefin reaction-positive beta-lactamase harboring Campylobacter coli isolate P321 by NCCLS agar doubling dilution method in presence of Tazobactam; outline: as §1
Campylobacter jejuni [3] = assay: Antibacterial activity against bla gene-positive and nitrocefin reaction-positive beta-lactamase harboring Campylobacter jejuni isolate P316 by NCCLS agar doubling dilution method in presence of Tazobactam
Outline: (§2)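 MICs by agar doubling dilution per the NCCLS (now CLSI) Campylobacter Working Group method. Isolates came from UK chicken flocks (feces, ceca or farm environment), 2000–2006. C. jejuni NCTC 11168 and C. coli NCTC 11366 served as control strains. The ampicillin resistance cutoff was 8 μg/ml; BSAC/CLSI Enterobacteriaceae guidelines were used for other agents.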

Campylobacter coli [4] = assay: Antibacterial activity against Campylobacter coli by NCCLS agar doubling dilution method
Outline: (§3)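 MICs by agar doubling dilution following the NCCLS (CLSI) Campylobacter Working Group procedure, applied to ampicillin- and amoxicillin-resistant isolates from UK chicken flocks (2000–2006). C. jejuni NCTC 11168 and C. coli NCTC 11366 served as control strains. Resistance was called at an ampicillin cutoff of 8 μg/ml. Other agents were judged against Enterobacteriaceae guidelines (BSAC, CLSI).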

Campylobacter jejuni [5] = assay: Antibacterial activity against bla gene-negative and nitrocefin reaction-negative beta-lactamase harboring Campylobacter jejuni isolate P1962 by NCCLS agar doubling dilution method in presence of Tazobactam; outline: as §1
Campylobacter jejuni [6] = assay: Antibacterial activity against bla gene-positive and nitrocefin reaction-negative beta-lactamase harboring Campylobacter jejuni isolate NCTC 11168 by NCCLS agar doubling dilution method in presence of Tazobactam; outline: as §1
Campylobacter jejuni [7] = assay: Antibacterial activity against bla gene-positive and nitrocefin reaction-positive beta-lactamase harboring Campylobacter jejuni isolate P338 by NCCLS agar doubling dilution method in presence of Tazobactam; outline: as §2
Campylobacter jejuni [8] = assay: Antibacterial activity against Campylobacter jejuni isolate P338 harboring blaOXA-61::cat gene by NCCLS agar doubling dilution method in presence of Tazobactam
Outline: (§4)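 Agar doubling dilution MICs (NCCLS/CLSI Campylobacter Working Group method) against Cj0299-inactivated mutants. Mutants were made by transforming the C. jejuni isolate with pCI and selecting on Mueller-Hinton agar with 10 μg/ml chloramphenicol for 3–5 days. Chromosomal insertion was confirmed by PCR with Cj0299 and cat primers.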

Campylobacter jejuni [9] = assay: Antibacterial activity against bla gene-negative and nitrocefin reaction-positive beta-lactamase harboring Campylobacter jejuni isolate P843 by NCCLS agar doubling dilution method in presence of Tazobactam; outline: as §1
Campylobacter coli [10] = assay: Antibacterial activity against bla-positive and beta-lactamase-weakly positive Campylobacter coli isolate P1627 by NCCLS agar doubling dilution method in presence of Tazobactam; outline: as §2
Campylobacter jejuni [11] = assay: Antibacterial activity against bla gene-positive and nitrocefin reaction-positive beta-lactamase harboring Campylobacter jejuni isolate P286 by NCCLS agar doubling dilution method in presence of Tazobactam; outline: as §2
Campylobacter coli [12] = assay: Antibacterial activity against Campylobacter coli by NCCLS agar doubling dilution method in presence of Tazobactam; outline: as §1
Campylobacter jejuni [13] = assay: Antibacterial activity against Campylobacter jejuni by NCCLS agar doubling dilution method in presence of Tazobactam; outline: as §1
Campylobacter jejuni [14] = assay: Antibacterial activity against bla gene-positive and nitrocefin reaction-negative beta-lactamase harboring Campylobacter jejuni isolate P1698 by NCCLS agar doubling dilution method in presence of Tazobactam; outline: as §1
Campylobacter jejuni [15] = assay: Antibacterial activity against bla gene-positive and nitrocefin reaction-positive beta-lactamase harboring Campylobacter jejuni isolate P1618 by NCCLS agar doubling dilution method in presence of Tazobactam; outline: as §1
Campylobacter jejuni [16] = assay: Antibacterial activity against bla gene-negative and nitrocefin reaction-negative beta-lactamase harboring Campylobacter jejuni isolate P850 by NCCLS agar doubling dilution method in presence of Tazobactam; outline: as §1
Campylobacter jejuni [17] = assay: Antibacterial activity against Campylobacter jejuni isolate P1093 harboring blaOXA-61::cat gene by NCCLS agar doubling dilution method in presence of Tazobactam; outline: as §4
Campylobacter jejuni [18] = assay: Antibacterial activity against bla gene-negative and nitrocefin reaction-positive beta-lactamase harboring Campylobacter jejuni isolate P854 by NCCLS agar doubling dilution method in presence of Tazobactam; outline: as §1
Campylobacter jejuni [19] = assay: Antibacterial activity against Campylobacter jejuni isolate P270 harboring blaOXA-61::cat gene by NCCLS agar doubling dilution method in presence of Tazobactam
Campylobacter jejuni [20] = assay: Antibacterial activity against bla gene-positive and nitrocefin reaction-positive beta-lactamase harboring Campylobacter jejuni isolate P1650 by NCCLS agar doubling dilution method in presence of Tazobactam; outline: as §2
Campylobacter jejuni [21] = assay: Antibacterial activity against bla gene-positive and nitrocefin reaction-positive beta-lactamase harboring Campylobacter jejuni isolate P285 by NCCLS agar doubling dilution method in presence of Tazobactam; outline: as §2
Campylobacter jejuni [22] = assay: Antibacterial activity against Campylobacter jejuni by NCCLS agar doubling dilution method; outline: as §3
Campylobacter jejuni [23] = assay: Antibacterial activity against bla gene-positive and nitrocefin reaction-positive beta-lactamase harboring Campylobacter jejuni isolate P790 by NCCLS agar doubling dilution method in presence of Tazobactam; outline: as §2
Campylobacter jejuni [24] = assay: Antibacterial activity against bla gene-positive and nitrocefin reaction-negative beta-lactamase harboring Campylobacter jejuni isolate P1699 by NCCLS agar doubling dilution method in presence of Tazobactam; outline: as §1
Campylobacter coli [25] = assay: Antibacterial activity against bla gene-positive and nitrocefin reaction-positive beta-lactamase harboring Campylobacter coli isolate P1826 by NCCLS agar doubling dilution method in presence of Tazobactam; outline: as §1
Campylobacter jejuni [26] = assay: Antibacterial activity against bla gene-positive and nitrocefin reaction-positive beta-lactamase harboring Campylobacter jejuni isolate P1093 by NCCLS agar doubling dilution method in presence of Tazobactam; outline: as §1
Campylobacter jejuni [27] = assay: Antibacterial activity against bla gene-positive and nitrocefin reaction-positive beta-lactamase harboring Campylobacter jejuni isolate P1730 by NCCLS agar doubling dilution method in presence of Tazobactam; outline: as §2

## C[C@]1(Cn2ccnn2)[C@H](C(=O)O)N2C(=O)C[C@H]2S1(=O)=O [TAZOBACTAM]
Campylobacter jejuni [1]
  MIC: > 16 mg/L
Campylobacter coli [2]
  MIC: > 16 mg/L
Campylobacter jejuni [3]
  MIC: > 16 mg/L
Campylobacter coli [4]
  MIC: 16 mg/L (≈ 53.3 µM)
  MIC50: 16 mg/L (≈ 53.3 µM)
  MIC90: 32 mg/L (≈ 107 µM)
Campylobacter jejuni [5]
  MIC: > 16 mg/L
Campylobacter jejuni [6]
  MIC: 16 mg/L
Campylobacter jejuni [7]
  MIC: > 16 mg/L
Campylobacter jejuni [8]
  MIC: 8 mg/L
Campylobacter jejuni [9]
  MIC: > 16 mg/L
Campylobacter coli [10]
  MIC: 16 mg/L
Campylobacter jejuni [11]
  MIC: > 16 mg/L
Campylobacter coli [12]
  MIC50: 16 mg/L
  MIC90: 32 mg/L
Campylobacter jejuni [13]
  MIC50: 16 mg/L
  MIC90: 32 mg/L
  MIC (range minimum): 1 mg/L
Campylobacter jejuni [14]
  MIC: 16 mg/L
Campylobacter jejuni [15]
  MIC: 32 mg/L
Campylobacter jejuni [16]
  MIC: > 8 mg/L
Campylobacter jejuni [17]
  MIC: 32 mg/L
Campylobacter jejuni [18]
  MIC: > 8 mg/L
Campylobacter jejuni [19]
  MIC: 4 mg/L
Campylobacter jejuni [20]
  MIC: 32 mg/L
Campylobacter jejuni [21]
  MIC: > 16 mg/L
Campylobacter jejuni [22]
  MIC50: 16 mg/L (≈ 53.3 µM)
  MIC90: 32 mg/L (≈ 107 µM)
Campylobacter jejuni [23]
  MIC: > 16 mg/L
Campylobacter jejuni [24]
  MIC: < 8 mg/L
Campylobacter coli [25]
  MIC: 16 mg/L
Campylobacter jejuni [26]
  MIC: 256 mg/L
Campylobacter jejuni [27]
  MIC: 16 mg/L

From ChEMBL document CHEMBL1649560, “Beta-lactamase-mediated beta-lactam resistance in Campylobacter species: prevalence of Cj0299 (bla OXA-61) and evidence for a novel beta-Lactamase in C. jejuni” (2009)
